ChEMBL document CHEMBL1137673, “Improved synthesis of seven aromatic Baylis-Hillman adducts (BHA): evaluation against Artemia salina Leach. and Leishmania chagasi” (Eur J Med Chem, 2009)

Key:
Leishmania chagasi = experiment: Antileishmanial activity against promastigote form of Leishmania chagasi MCAN/BR/99/JP15 after 72 hrs; format: functional, organism-based, MCAN/BR/99/JP
Summary of the method: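 Log-phase promastigotes at 1 × 10^6 parasites/mL were grown at 26 °C in Schneider's Drosophila medium with 20% FBS, with or without a range of adduct concentrations, for 72 h. Glucantime served as the reference drug. Parasites were fixed in isotonic citric acid/NaCl/formalin solution, and growth was counted by light microscopy in a Neubauer chamber. Three independent experiments were run in triplicate.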

[1] = tested on: Artemia salina (organism); experiment: Toxicity in Artemia salina after 24 hrs; format: organism-based; details: in vivo
Summary of the method: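 Brine shrimp nauplii hatched in filtered sea water over 48 h (lamp drawing hatched shrimps through a partitioned tank), exposed to compound in DMSO/sea water in tubes for 24 h under light. Dead and surviving shrimps counted; LC50 from concentration versus lethality percentage on a probit scale. Sea water plus DMSO served as control.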

Leishmania amazonensis = experiment: Antileishmanial activity against Leishmania amazonensis; format: functional, organism-based
[2] = Leishmania chagasi, MCAN/BR/99/JP, 72 h, read-out: IC50

Compound	IC50 (Leishmania chagasi; [2]) [µM]	LC50 at 24 h [1] [µM]	IC50 (Leishmania amazonensis) [µM]	IC50 (Leishmania chagasi) [µg/mL]
C=C(C#N)C(O)c1cccc([N+](=O)[O-])c1 (stereo unspecified)	34.6	471	–	–
C=C(C#N)C(O)c1cccnc1 (stereo unspecified)	36.9	555	–	–
C=C(C#N)C(O)c1ccc(Br)cc1 (stereo unspecified)	25.2	130	–	–
C=C(C#N)C(O)c1ccncc1 (stereo unspecified)	30.1	443	–	–
C=C(C#N)C(O)c1ccccc1[N+](=O)[O-] (stereo unspecified)	38.8	430	–	–
C=C(C#N)C(O)c1ccccn1 (stereo unspecified)	32	545	–	–
C=C(C#N)C(O)c1ccc([N+](=O)[O-])cc1 (stereo unspecified)	37.4	180	7.9	–
MEGLUMINE ANTIMONATE	–	–	–	1620.3
